Screening results deposited in PubChem BioAssay by several laboratories.
Only some compounds are listed: those with a hit (about 2% of all), similar ones and a draw of the others.
IMP-1 inh – IMP-1 metallo-beta-lactamase inhibitors, primary screen, biochemical, epi-absorbance readout, Pseudomonas aeruginosa enzyme | inhibition, % at 5.6 µM | AID 1556, 2009 | purified IMP-1, nitrocefin hydrolysis, epi-absorbance fluorescence | metallo-beta-lactamase IMP-1 (Pseudomonas aeruginosa) | 290,000 tested, 0.45% active;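 active = inhibition above the mean plus 3 SD of all compounds in the same screening run, cut at about 4.5% in these data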
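System: purified recombinant IMP-1 beta-lactamase. Medium: Zinc- and detergent-supplemented HEPES buffer, pH 7.1. Compound: one 5.6 µM dose […]. Schedule: 15 min preincubation plus 25 min reaction at 25 °C. Technique: Epi-absorbance fluorescence, 480 nm excitation, 530 nm emission.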
VIM-2 inhibitor – VIM-2 metallo-beta-lactamase inhibitors, primary screen, biochemical, epi-absorbance readout, Pseudomonas aeruginosa enzyme. 290,000 tested, 0.89% active. inhibition, % at 5.6 µM. purified VIM-2, nitrocefin hydrolysis, epi-absorbance fluorescence;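 active = inhibition above the mean of all tested compounds plus 3 SD, cutoff set per screening run, cut at about 7.5% in these data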;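 also: red hydrolysis product quenches plate fluorescence so inhibitors raise well fluorescence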
beta cell repl – inducers of MIN6 beta-cell proliferation, primary screen, ATP luminescence, uHTS. 330,000 tested, 0.29% active. proliferation, % at 10 µM. MIN6 cells proliferation, ATPlite luminescence, 48 h; cells starved in 0.2% serum; 100% = growth in 10% serum;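 active = compounds whose signal lies at least 3.5 SD above the mean of all wells on their plate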
PvdQ acylase – P. aeruginosa PvdQ acylase inhibitors, primary screen, biochemical, fluorescence, plate reader and imaging, single point; 340,000 tested, 0.063% active; inhibition, % at 10 µM; PvdQ acylase [Pseudomonas aeruginosa LESB58]; purified PvdQ acylase; in the data active = inhibition above about 30%, passing the limit was not always enough
HKDC1 inhibitor – HKDC1 hexokinase inhibitors, primary screen, biochemical, fluorescence, uHTS; 340,000 tested, 0.16% active; Q2TB90; AID 493160, 2011; inhibition, % at 20 µM; recombinant HKDC1, G6PDH/diaphorase resazurin coupled fluorescence;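 active = inhibition above about 35% when tested at 20 µM, limit read from the data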
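Assay system: recombinant HKDC1 hexokinase; detection: coupled resazurin fluorescence, excitation 525 nm, emission 613 nm; benchmarks: DMSO-plus-enzyme-mix negative control, buffer-substituted positive control; compound dosing: single 20 µM dose; schedule: 90 min at room temperature in dark; also added: glucose plus 1 mM ATP as hexokinase substrates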
ATG4B inhibitor – ATG4B protease inhibitors, primary screen, biochemical, fluorescence, uHTS | ATG4B cleavage of LC3-PLA2, NBD-HPC fluorescence, 1 h | 340,000 tested, 0.51% active | Cysteine protease ATG4B (Homo sapiens), Q9Y4P1 | AID 504462, 2011 | inhibition, % at 8.33 µM; in the data active = inhibition above about 40%
ATG4B conf – ATG4B protease inhibitors, retest, confirmation, biochemical, fluorescence, single concentration; shares compounds with ATG4B inhibitor; ATG4B protease fluorescent substrate cleavage assay; inhibition, % at 8.33 µM; 320 tested, 92% active; in the data active = inhibition above about 39%
PLA2 counter – PLA2 enzyme inhibition, counter-screen for ATG4B inhibitor project, biochemical, single concentration, uHTS hits. shares compounds with ATG4B inhibitor. purified PLA2, NBD-C6-HPC fluorescence, 45 min. inhibition, % at 8.33 µM. 1,600 tested, 66% active; in the data active = inhibition above about 50%
Target sequence (P04054 whole entry, looked up): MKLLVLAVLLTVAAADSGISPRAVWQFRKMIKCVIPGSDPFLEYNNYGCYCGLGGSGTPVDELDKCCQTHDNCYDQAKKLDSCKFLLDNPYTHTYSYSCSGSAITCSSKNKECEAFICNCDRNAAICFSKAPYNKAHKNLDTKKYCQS
Hits are given with their value; – = inactive; · = not tested or not shown.

SMILES	IMP-1 inh	VIM-2 inhibitor	beta cell repl	PvdQ acylase	HKDC1 inhibitor	ATG4B inhibitor	PLA2 counter	others
COc1cccc(C(=O)NC(=S)Nc2ccc(N3CCCC3)cc2)c1	–	–	–	–	–	–	·
O=C(Nc1ccc2c(c1)C(=O)c1ccccc1-2)c1ccccc1	·	·	·	–	–	–	·
Cc1ccc(S(=O)(=O)N2[C@@H](c3ccc(C(C)(C)C)cc3)C(C(=O)O)=CC[C@H]2c2cccc(Cl)c2)cc1	·	·	–	–	–	41	61
COCCNC(=O)c1nn2c(C(F)(F)F)cc(-c3ccccc3)nc2c1Cl	–	–	–	–	–	–	·
CN(CC(=O)Nc1ccccc1-c1ccccc1)Cc1ccccc1Cl	–	–	–	–	–	55	52
O=C1NC(=O)/C(=C/c2ccc(-c3cc(C(=O)O)ccc3Cl)o2)S1	–	–	–	–	–	–	·
COc1ccc(C2=NOC(Cn3nc(C(=O)NCc4cccc(Br)c4)cc3-c3ccccc3)C2)cc1 (stereo not drawn)	·	·	–	–	–	53	59
CCOC(=O)c1cnc2nc[nH]n2c1=O	–	–	–	–	–	–	·
COc1ccc2c(c1)[nH]c1c(N3CCN(Cc4ccc5c(c4)OCO5)CC3)ncnc12	–	–	–	–	–	45	58
CN(C)C(=O)COC(=O)c1ccccc1NC(=O)c1ccco1	–	–	–	–	–	–	·
COCCNc1nc(CSc2ccccc2)nc2sc(C)c(C)c12	–	–	–	–	–	46	–
CC1(C)CCCN(C(=O)c2ccc3c(c2NCCO)C(=O)c2ccccc2C3=O)C1	–	–	–	–	–	68	63
Cc1sc2nc(C3CC3)nc(SCC(=O)N3c4ccccc4CC3C)c2c1C (stereo not drawn)	–	–	–	–	–	68	85
CCCCCCCCCCC[N+](C)(C)CC/C=C1/c2ccccc2Sc2ccc(Cl)cc21	–	–	–	–	–	47	52
CCc1oc(C(=O)O)cc1CN(CC)CC	–	–	–	–	–	–	·
Cc1cc(C)nc(NC(=NCCc2c[nH]c3ccccc23)NC(=O)Nc2ccccc2)n1	–	–	–	–	–	–	·
CCOC(=O)c1sc(CS(=O)(=O)c2ccc(Cl)cc2)nc1C	–	–	–	–	–	–	·
Cc1noc(/C=C/c2ccco2)c1S(=O)(=O)N1CCC(C(=O)N2CCc3ccccc3C2)CC1	–	–	–	–	–	73	75
Cc1cccc(-n2c(Cn3nc(C)c([N+](=O)[O-])c3C)n[nH]c2=S)c1	–	–	–	–	–	–	·
